What is called IC50 is the concentration needed to halve the response being measured. Higher therefore signals weaker potency.

The species entered for one series is Rattus norvegicus. Kind of series: The IC50 value was measured for inhibition of lipid autoxidation in rat brain homogenate. Format: functional. Summed up: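 Rat brain homogenate left to autoxidize with test compound present. The read-out is formation of thiobarbituric acid-reactive substances (TBARS). IC50 is the concentration that inhibits TBARS formation by 50%. Values are single or duplicate determinations, or means ± SD.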

Series [1] in a line: (§1) The reaction rate constant(K) by measuring competition with nitroblue tetrazolium of the superoxide radicals formed by xanthine oxidase/xanthine. Format: functional.
Series [2] is described as follows: as §1. Format: ADME.
Series [3] can be described thus: The reaction rate constant (K) by measuring competition with nitroblue tetrazolium of the superoxide radicals formed by xanthine oxidase/xanthine. Format: ADME.
The species named for series [4] is Mus musculus. In words: The ex vivo ID50 value was measured for lipid inhibition of autoxidation in mouse heart homogenate. The conditions noted are these: read-out: ID50 (the source's name). Format: functional. In outline: (§2)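 Groups of five CD1 mice were dosed subcutaneously, and hearts were excised 1 h later. Frozen hearts were homogenized, diluted in potassium phosphate buffer and incubated at 37 °C for 2 h. The reaction was stopped on ice with HClO4 and centrifuged. The supernatant was heated with thiobarbituric acid at 100 °C for 15 min. TBARS were extracted into n-butanol and read by fluorescence (ex 515 nm, em 553 nm) against a malondialdehyde dimethylacetal standard. ID50 was taken from semilog plots of log dose versus percent of vehicle control, using at least four doses.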

The species named for series [5] is Mus musculus. In words: The in vitro IC50 value was measured for inhibition of lipid autoxidation in mouse heart homogenate. Format: functional. Summed up:
(§3)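 Heart homogenate from untreated mice, diluted in potassium phosphate buffer. Test compound was added at several concentrations before 2 h incubation at 37 °C. The reaction was stopped on ice with HClO4, then heated with thiobarbituric acid at 100 °C for 15 min. TBARS were extracted into n-butanol and read by fluorescence (ex 515 nm, em 553 nm) against a malondialdehyde dimethylacetal standard. IC50 is 50% inhibition of TBARS formation.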

For series [6], the species on record is Mus musculus. Kind of series: The ex vivo ID50 value was measured for inhibition of lipid autoxidation in mouse heart homogenate. Format: functional. Conditions: read-out: ID50 (the source's name). In outline: as §2
The species entered for series [7] is Mus musculus. Kind of series: The in vitro IC50 value was measured for lipid inhibition of autoxidation in mouse heart homogenate. Format: functional. In outline:
as §3

Series [8] concerns Mus musculus. In words: The ex vivo ID50 value was measured for inhibition of lipid autoxidation in mouse heart homogenate 1 hr after subcutaneous administration. Conditions: sc, read-out: ID50 (the source's name). Format: functional. Summed up: as §2

Structures are written as SMILES.

`Cc1c(C)c2c(c(C)c1O)CC[C@](C)(CC(=O)[N-][N+](C)(C)C)O2` gave an IC50 in the series listed under Rattus norvegicus (Rattus norvegicus, Brain) of 8 µM.

In [1], `O=C1O[C@H]([C@@H](O)CO)C(O)=C1O` gave a K of 350000 M⁻¹ s⁻¹.

In the series listed under Rattus norvegicus (Rattus norvegicus, Brain), `Cc1c(C)c2c(c(C)c1O)CCC(C)(CC(=O)[N-][N+](C)(C)C)O2` (centres undefined) gave an IC50 of 6 µM. Also, the K in series [2] is 28000 M⁻¹ s⁻¹.

The molecule `Cc1c(C)c2c(c(C)c1O)CC[C@](C)(CC[S+](C)C)O2` yielded an IC50 in the series listed under Rattus norvegicus (Rattus norvegicus, Brain) of 2 µM.

Consider `Cc1c(C)c2c(c(C)c1O)CC[C@](C)(CC(=O)O)O2`, for which half-maximal inhibition in the series filed under Rattus norvegicus (Rattus norvegicus, Brain) (IC50) required 14 µM.

Molecule `Cc1c(C)c2c(c(C)c1O)CC[C@@](C)(CCN(C)C)O2` displayed an IC50 in the series listed under Rattus norvegicus (Rattus norvegicus, Brain) of 1 µM.

`Cc1c(C)c2c(c(C)c1O)CC[C@@](C)(CC(=O)[N-][N+](C)(C)C)O2`: half-maximal inhibition in the series listed under Rattus norvegicus (Rattus norvegicus, Brain) (IC50) required 9 µM.

Turning to `Cc1c(C)c2c(c(C)c1O)CCC(C)(C(=O)O)O2` (centres undefined) [TROLOX], the K in series [3] worked out at 20000 M⁻¹ s⁻¹. Also, the IC50 in the series listed under Rattus norvegicus turned out to be 14 µM.

Regarding `C[N+](C)(C)CC(O)C1OC(=O)C(O)=C1[O-]` (centres undefined), the K in series [3] was 600000 M⁻¹ s⁻¹. Further, the concentration for half-maximal inhibition (IC50) in the series listed under Rattus norvegicus (Rattus norvegicus, Brain) was over 200 µM.

`Cc1c(C)c2c(c(C)c1O)CC[C@@](C)(CC[P+](C)(C)C)O2`: in the series filed under Rattus norvegicus (Rattus norvegicus, Brain), the IC50 stood at 2 µM.

`Cc1c(C)c2c(c(C)c1O)CCC(C)(CC[S+](C)C)O2.Cc1ccc(S(=O)(=O)[O-])cc1` (centres undefined): the ED50 in the series listed under Mus musculus [4] was determined as 6 µmol/kg. The half-inhibitory concentration (IC50) in the series filed under Rattus norvegicus (Rattus norvegicus, Brain) was determined as 2 µM; in the series listed under Mus musculus [5] it was 7 µM. The same molecule registered a K in series [2] of 21000 M⁻¹ s⁻¹.

For the molecule `CCCCCCCCCCCCCCCCCCOC1=C([O-])C(C(O)C[N+](C)(C)C)OC1=O` (centres undefined), in the series filed under Rattus norvegicus (Rattus norvegicus, Brain), the IC50 was over 20 µM.

`Cc1c(C)c2c(c(C)c1O)CCC(C)(C(=O)[N-][N+](C)(C)C)O2` (centres undefined): 14 µM corresponded to half-maximal inhibition in the series filed under Rattus norvegicus (Rattus norvegicus, Brain) (IC50).

With `Cc1c(C)c2c(c(C)c1O)CC[C@](C)(CC[P+](C)(C)C)O2`, the IC50 in the series listed under Rattus norvegicus (Rattus norvegicus, Brain) was 2 µM.

`Cc1c(C)c2c(c(C)c1O)CCC(C)(CCN(C)C)O2` (centres undefined) had a K in [3] of 27000 M⁻¹ s⁻¹. Further, the ED50 in the series listed under Mus musculus [6] is over 150 µmol/kg. Moreover, in the series listed under Mus musculus [5], half-maximal inhibition (IC50) was put at 19 µM.

On to `CSCCC1(C)CCc2c(C)c(O)c(C)c(C)c2O1` (centres undefined), for which the K in series [3] was 800 M⁻¹ s⁻¹. Besides, the ED50 in the series listed under Mus musculus [4] is over 150 µmol/kg. The IC50 in the series filed under Rattus norvegicus (Rattus norvegicus, Brain) was 3 µM; in the series filed under Mus musculus [7] it was 18 µM.

Consider `Cc1c(C)c2c(c(C)c1O)CC[C@@](C)(CC(=O)O)O2`, for which the concentration for half-maximal inhibition (IC50) in the series listed under Rattus norvegicus (Rattus norvegicus, Brain) is 17 µM.

As to `Cc1c(C)c2c(c(C)c1O)CCC(C)(CC[P+](C)(C)C)O2.[Br-]` (centres undefined), the ED50 in the series filed under Mus musculus [4] worked out at 8 µmol/kg. The IC50 in the series listed under Rattus norvegicus (Rattus norvegicus, Brain) was 2 µM; in the series listed under Mus musculus [5], 10 µM. In series [2], this molecule registered a K of 24000 M⁻¹ s⁻¹.

Turning to `CCCCCCCCCCCCCCCCCCOC1=C(O)[C@@H](C(O)CO)OC1=O` (some centres undefined), the IC50 in the series filed under Rattus norvegicus (Rattus norvegicus, Brain) worked out at 6 µM. The molecule also showed a K in series [2] of 21000 M⁻¹ s⁻¹.

For the molecule `CC[P+](CC)(CC)CCC1(C)CCc2c(C)c(O)c(C)c(C)c2O1.[Br-]` (centres undefined), in the series listed under Mus musculus [4], the ED50 was determined as 7 µmol/kg. Also, the IC50 in the series filed under Rattus norvegicus (Rattus norvegicus, Brain) came out at 2 µM; in the series listed under Mus musculus [5], 10 µM. The molecule further came in with a K in series [2] of 22000 M⁻¹ s⁻¹.

`Cc1c(C)c2c(c(C)c1O)CC[C@](C)(CC[N+](C)(C)C)O2.Cc1ccc(S(=O)(=O)[O-])cc1` gave a K in series [3] of 18000 M⁻¹ s⁻¹. Also, in the series listed under Rattus norvegicus (Rattus norvegicus, Brain), inhibition was half-maximal at 2.2 µM (IC50).

`Cc1c(C)c2c(c(C)c1O)CC[C@](C)(CCN(C)C)O2` came in with an IC50 in the series listed under Rattus norvegicus (Rattus norvegicus, Brain) of 1 µM.

With `Cc1c(C)c2c(c(C)c1O)CC[C@@](C)(CC[N+](C)(C)C)O2.Cc1ccc(S(=O)(=O)[O-])cc1`, in [3], the K turned out to be 21000 M⁻¹ s⁻¹. The IC50 in the series filed under Rattus norvegicus (Rattus norvegicus, Brain) was 2.3 µM.

With `Cc1c(C)c2c(c(C)c1O)CC[C@@](C)(CCC[C@H](C)CCC[C@H](C)CCCC(C)C)O2` [alpha-TOCHOPHEROL], 14 µM corresponded to half-maximal inhibition in the series filed under Rattus norvegicus (Rattus norvegicus, Brain) (IC50).

`Cc1c(C)c2c(c(C)c1O)CC[C@@](C)(CC[S+](C)C)O2`: the half-maximal inhibitory concentration (IC50) in the series filed under Rattus norvegicus (Rattus norvegicus, Brain) stood at 2 µM.

Take `Cc1c(C)c2c(c(C)c1O)CCC(C)(CC[N+](C)(C)C)O2.Cc1ccc(S(=O)(=O)[O-])cc1` (centres undefined): in the series with Mus musculus [8], the ED50 was found to be 11 µmol/kg. The K in series [3] turned out to be 24000 M⁻¹ s⁻¹. Moreover, the IC50 amounted to 2.6 µM in the series listed under Rattus norvegicus (Rattus norvegicus, Brain) and 19 µM in the series filed under Mus musculus [5].
